A word on the EC50: it is the concentration needed to bring the measured effect to its halfway point. For orientation: IC50 means the concentration that inhibits the measured activity by half. High values mean weaker potency, low ones greater potency. As a reminder, the Ki is the dissociation constant of the complex between target and ligand, obtained from inhibition or displacement. Low values mean a stronger hold on the target, high ones a looser hold on the target.

This note sets out measurements from ChEMBL document CHEMBL1641573, “3-[(Imidazolidin-2-yl)imino]indazole ligands with selectivity for the α(2)-adrenoceptor compared to the imidazoline I(1) receptor” (Bioorg Med Chem, 2011).

The target of test [1] is T1, Alpha-2A adrenergic receptor (Homo sapiens) (UniProt P08913).
T1 sequence (whole entry): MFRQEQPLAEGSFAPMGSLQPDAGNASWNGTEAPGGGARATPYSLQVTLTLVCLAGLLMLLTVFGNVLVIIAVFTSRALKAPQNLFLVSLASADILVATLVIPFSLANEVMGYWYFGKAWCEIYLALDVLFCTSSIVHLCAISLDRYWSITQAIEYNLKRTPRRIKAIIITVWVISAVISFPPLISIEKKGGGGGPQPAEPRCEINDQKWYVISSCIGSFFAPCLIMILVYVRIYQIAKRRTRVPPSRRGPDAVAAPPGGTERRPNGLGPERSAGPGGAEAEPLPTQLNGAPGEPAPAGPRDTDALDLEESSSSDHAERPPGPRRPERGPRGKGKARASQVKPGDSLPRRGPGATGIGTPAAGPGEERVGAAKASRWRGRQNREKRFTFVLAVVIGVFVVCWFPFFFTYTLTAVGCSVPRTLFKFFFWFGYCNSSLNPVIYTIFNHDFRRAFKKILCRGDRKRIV
Briefly: Agonist activity at human recombinant alpha2A adrenergic receptor expressed in CHO cells assessed as induction of [35S]GTPgammaS binding after 60 mins by scintillation counting relative to noradrenaline. The class given is functional, cell-based. A digest of the protocol:
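Membranes from CHO-K1 cells expressing human α2A-adrenoceptor, in Tris buffer pH 7.4 with 10 µM GDP, 5 mM MgCl2 and 150 mM NaCl; 5 µg protein preincubated with agonist 30 min at 37 °C, then 0.1 nM [35S]GTPγS for 60 min at 37 °C. Filtration and scintillation counting, duplicates, at least three repeats. Curve fit gave EC50 and intrinsic activity as % of noradrenaline.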
(In general: GTPγS resists hydrolysis and so accumulates on activated G proteins.)

Test [2] concerns the target T2, Alpha-2A adrenergic receptor (Homo sapiens, UniProt P08913).
T2 sequence (P08913 whole entry): T1 sequence (whole entry)
Put plainly: Agonist activity at human recombinant alpha2A adrenergic receptor expressed in CHO cells assessed as induction of [35S]GTPgammaS binding after 60 mins by scintillation counting. The class given is functional, cell-based. In a few lines: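 Membranes from CHO-K1 cells expressing human α2A-adrenoceptor, in Tris buffer pH 7.4 with 10 µM GDP, 5 mM MgCl2 and 150 mM NaCl; 5 µg protein preincubated with agonist 30 min at 37 °C, then 0.1 nM [35S]GTPγS for 60 min at 37 °C. Filtration and scintillation counting, duplicates, at least three repeats.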

The species named for the next test is Rattus norvegicus. Put plainly: Selectivity ratio of IC50 for imidazoline I1 receptor in Sprague-Dawley rat kidney membrane to Ki for alpha2 adrenergic receptor in Sprague-Dawley rat brain membrane. The class given is cell membranes.
A further test addresses Nischarin (Rattus norvegicus, UniProt Q4G017). Briefly: Displacement of [3H]clonidine from imidazoline I1 receptor in Sprague-Dawley rat kidney membrane after 45 mins by liquid scintillation counting. The format is cell membranes. In a few lines:
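Specific binding defined by 10 µM rilmenidine. 11 test concentrations, 50 mM Tris-HCl pH 7.4, room temperature 45 min. Filtration through PEI-soaked glass-fibre filters, scintillation counting, IC50 by curve fitting.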
(In general: Displacement assays read how much labelled ligand stays bound in the presence of the test substance.)

In test [3] the target is T3, Adrenergic receptor alpha-1 (Rattus norvegicus, UniProt P15823+P23944+P43140).
T3 sequence (P15823 whole entry): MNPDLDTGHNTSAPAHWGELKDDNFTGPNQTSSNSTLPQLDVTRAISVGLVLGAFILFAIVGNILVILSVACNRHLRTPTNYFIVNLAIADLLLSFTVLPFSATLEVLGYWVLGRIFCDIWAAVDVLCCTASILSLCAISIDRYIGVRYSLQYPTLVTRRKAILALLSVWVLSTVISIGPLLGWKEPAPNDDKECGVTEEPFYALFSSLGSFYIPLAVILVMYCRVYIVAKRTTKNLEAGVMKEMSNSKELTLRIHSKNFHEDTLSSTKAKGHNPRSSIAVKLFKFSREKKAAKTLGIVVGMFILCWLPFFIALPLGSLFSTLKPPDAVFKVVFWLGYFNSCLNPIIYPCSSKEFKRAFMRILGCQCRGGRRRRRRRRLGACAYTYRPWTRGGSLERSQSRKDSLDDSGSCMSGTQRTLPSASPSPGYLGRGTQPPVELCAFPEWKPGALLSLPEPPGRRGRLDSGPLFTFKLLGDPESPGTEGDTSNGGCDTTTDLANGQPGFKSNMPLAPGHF
T3 sequence (P23944 whole entry): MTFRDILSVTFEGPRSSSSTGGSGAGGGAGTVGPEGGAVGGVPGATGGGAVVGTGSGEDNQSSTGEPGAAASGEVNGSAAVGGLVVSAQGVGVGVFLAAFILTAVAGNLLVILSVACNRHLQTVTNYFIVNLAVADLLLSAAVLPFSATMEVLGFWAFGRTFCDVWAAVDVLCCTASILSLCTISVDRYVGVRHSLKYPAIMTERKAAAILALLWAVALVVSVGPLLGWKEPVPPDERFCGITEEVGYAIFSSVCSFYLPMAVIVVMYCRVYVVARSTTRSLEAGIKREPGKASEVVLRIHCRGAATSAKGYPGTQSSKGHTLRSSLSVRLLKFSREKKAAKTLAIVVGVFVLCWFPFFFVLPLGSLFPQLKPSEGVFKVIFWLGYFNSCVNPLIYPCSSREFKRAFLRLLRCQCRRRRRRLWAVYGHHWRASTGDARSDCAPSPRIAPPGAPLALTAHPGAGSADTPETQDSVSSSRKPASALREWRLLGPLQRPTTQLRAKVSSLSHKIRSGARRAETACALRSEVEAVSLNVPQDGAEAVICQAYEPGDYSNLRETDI
T3 sequence (P43140 whole entry): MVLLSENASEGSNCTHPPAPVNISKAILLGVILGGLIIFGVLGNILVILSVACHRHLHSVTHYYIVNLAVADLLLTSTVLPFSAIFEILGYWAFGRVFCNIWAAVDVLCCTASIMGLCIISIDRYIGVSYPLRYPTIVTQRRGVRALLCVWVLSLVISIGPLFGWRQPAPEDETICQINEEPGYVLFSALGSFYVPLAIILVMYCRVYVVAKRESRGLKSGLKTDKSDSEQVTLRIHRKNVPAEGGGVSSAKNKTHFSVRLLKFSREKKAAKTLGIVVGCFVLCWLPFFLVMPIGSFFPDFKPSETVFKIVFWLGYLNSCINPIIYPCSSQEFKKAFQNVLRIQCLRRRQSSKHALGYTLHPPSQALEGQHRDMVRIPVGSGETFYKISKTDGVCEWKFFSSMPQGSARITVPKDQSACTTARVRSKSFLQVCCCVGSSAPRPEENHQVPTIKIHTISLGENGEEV
Put plainly: Displacement of [3H]prazosin from alpha1 adrenergic receptor in Sprague-Dawley rat brain membrane after 45 mins by liquid scintillation counting. The format is cell membranes. A digest of the protocol:
(§1)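 Crude P2 brain membranes from male Sprague–Dawley rats (0.2–0.3 mg protein) incubated with 11 concentrations (0.01 nM–100 µM) and 1 nM of [3H]2BFI (I2), [3H]prazosin (α1) or [3H]RX821002 (α2), at room temperature in triplicate. Non-specific binding: BU224, phenylephrine or rauwolscine. Filtration, scintillation counting, Ki by Cheng–Prusoff from 3–4 experiments.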

Test [4] has as its target T4, Adrenergic receptor alpha-2 (Rattus norvegicus, UniProt P22086+P19328+P22909).
T4 sequence (P22086 whole entry): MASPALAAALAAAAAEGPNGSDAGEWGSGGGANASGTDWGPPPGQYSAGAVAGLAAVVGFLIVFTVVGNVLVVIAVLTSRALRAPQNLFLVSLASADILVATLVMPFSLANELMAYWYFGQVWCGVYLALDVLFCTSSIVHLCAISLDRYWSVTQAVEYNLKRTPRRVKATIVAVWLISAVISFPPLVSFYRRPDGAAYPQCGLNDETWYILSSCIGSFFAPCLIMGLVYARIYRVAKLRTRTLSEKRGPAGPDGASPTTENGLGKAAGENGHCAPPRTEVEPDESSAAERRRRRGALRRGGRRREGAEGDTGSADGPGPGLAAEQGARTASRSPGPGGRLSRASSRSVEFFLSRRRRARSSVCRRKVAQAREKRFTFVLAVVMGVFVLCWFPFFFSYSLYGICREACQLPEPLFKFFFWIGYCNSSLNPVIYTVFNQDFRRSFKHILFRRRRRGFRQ
T4 sequence (P19328 whole entry): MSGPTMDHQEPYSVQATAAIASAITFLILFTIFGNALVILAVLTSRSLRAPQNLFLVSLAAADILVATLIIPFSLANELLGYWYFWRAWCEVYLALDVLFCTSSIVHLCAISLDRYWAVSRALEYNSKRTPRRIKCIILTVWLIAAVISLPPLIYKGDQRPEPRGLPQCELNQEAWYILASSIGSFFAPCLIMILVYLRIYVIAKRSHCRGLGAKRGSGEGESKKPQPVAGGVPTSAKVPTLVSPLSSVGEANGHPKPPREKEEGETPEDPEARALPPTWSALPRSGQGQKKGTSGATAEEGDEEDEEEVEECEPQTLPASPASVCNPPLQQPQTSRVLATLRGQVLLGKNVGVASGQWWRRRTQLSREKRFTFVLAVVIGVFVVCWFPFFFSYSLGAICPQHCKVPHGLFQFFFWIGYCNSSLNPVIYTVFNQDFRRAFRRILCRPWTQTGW
T4 sequence (P22909 whole entry): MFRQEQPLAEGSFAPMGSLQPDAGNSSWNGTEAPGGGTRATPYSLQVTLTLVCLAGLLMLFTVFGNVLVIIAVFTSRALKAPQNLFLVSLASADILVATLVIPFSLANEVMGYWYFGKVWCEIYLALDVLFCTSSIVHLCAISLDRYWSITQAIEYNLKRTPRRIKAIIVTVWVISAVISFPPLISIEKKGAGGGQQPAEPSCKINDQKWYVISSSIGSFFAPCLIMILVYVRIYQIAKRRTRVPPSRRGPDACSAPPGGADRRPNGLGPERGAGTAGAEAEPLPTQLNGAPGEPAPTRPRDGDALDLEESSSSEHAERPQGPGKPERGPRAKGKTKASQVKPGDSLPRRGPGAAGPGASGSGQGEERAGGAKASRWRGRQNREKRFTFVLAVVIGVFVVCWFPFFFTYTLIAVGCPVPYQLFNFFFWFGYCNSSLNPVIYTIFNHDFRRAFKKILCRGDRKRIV
Briefly: Displacement of [3H]RX821002 from alpha2 adrenergic receptor in Sprague-Dawley rat brain membrane after 45 mins by liquid scintillation counting. The class given is cell membranes. A digest of the protocol: as §1

Where only a bound is given, the exact number is not on record here.

Nischarin, sequence (Q4G017 whole entry): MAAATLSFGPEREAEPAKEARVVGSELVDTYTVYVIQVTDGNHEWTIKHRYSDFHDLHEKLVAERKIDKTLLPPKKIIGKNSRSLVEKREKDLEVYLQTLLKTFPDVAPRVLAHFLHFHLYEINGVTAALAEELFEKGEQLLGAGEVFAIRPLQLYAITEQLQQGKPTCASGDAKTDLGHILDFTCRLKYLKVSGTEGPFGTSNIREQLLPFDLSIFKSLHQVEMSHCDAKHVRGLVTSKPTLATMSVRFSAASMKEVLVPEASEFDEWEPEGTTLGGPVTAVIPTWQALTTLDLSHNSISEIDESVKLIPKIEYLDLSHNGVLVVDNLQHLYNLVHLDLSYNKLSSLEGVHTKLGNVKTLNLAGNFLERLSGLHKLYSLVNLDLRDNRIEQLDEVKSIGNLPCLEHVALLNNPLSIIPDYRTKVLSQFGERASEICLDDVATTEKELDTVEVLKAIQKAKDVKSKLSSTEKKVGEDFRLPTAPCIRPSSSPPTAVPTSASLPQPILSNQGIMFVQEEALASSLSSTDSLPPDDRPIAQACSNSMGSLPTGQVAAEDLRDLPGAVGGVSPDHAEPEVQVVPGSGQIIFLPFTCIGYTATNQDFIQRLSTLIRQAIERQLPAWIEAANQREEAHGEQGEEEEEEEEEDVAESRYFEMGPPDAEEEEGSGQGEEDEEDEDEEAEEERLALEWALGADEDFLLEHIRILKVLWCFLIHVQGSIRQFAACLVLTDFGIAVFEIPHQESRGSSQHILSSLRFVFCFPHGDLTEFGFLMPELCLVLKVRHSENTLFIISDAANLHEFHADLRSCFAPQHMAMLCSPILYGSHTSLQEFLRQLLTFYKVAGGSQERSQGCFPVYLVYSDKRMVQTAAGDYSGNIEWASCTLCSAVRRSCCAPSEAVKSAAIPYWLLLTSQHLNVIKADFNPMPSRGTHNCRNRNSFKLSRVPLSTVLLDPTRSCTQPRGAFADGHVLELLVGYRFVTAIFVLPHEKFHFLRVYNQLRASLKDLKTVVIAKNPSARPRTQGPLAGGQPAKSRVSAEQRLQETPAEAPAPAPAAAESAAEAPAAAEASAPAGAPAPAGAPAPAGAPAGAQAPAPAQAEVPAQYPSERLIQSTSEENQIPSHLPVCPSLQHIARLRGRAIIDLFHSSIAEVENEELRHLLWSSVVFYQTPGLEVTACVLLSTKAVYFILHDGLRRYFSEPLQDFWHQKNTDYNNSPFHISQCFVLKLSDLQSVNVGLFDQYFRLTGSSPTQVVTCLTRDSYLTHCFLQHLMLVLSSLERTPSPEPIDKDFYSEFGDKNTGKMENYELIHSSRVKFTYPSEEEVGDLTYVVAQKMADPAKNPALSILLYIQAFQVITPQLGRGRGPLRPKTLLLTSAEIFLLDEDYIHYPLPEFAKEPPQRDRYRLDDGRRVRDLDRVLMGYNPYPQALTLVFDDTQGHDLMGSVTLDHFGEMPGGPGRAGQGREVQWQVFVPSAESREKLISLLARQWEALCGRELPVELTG

In the case of `Cc1cccc([C@H](C)c2c[nH]cn2)c1C`, the Intrinsic activity in test [1] is 60%.
For the compound `Clc1cccc2c1cnn2N=C1NCCN1`, the concentration giving a half-maximal response (EC50) in test [2] turned out to be 0.18 µM. For the same compound, the Intrinsic activity in test [1] turned out to be 62%.
Turning to `Cl.Clc1ccc2[nH]nc(N=C3NCCN3)c2c1`, the Ratio in the test listed under Rattus norvegicus was greater than 9.4. The IC50 on Nischarin is greater than 100 µM. For the same compound, the inhibition constant (Ki) in test [3] is 0.121 µM; in test [4], 10.6 µM.
On the same counts, the results for `Cc1ccc2[nH]nc(N=C3NCCN3)c2c1.Cl` are 2, 21.2 µM, 29 µM and 11.4 µM.
For `COc1ccc2[nH]nc(N=C3NCCN3)c2c1.Cl`, the Ratio in the test filed under Rattus norvegicus is greater than 68. The compound further came in with a 50% inhibitory concentration (IC50) on Nischarin greater than 100 µM. The Ki in test [3] amounted to 0.244 µM; in test [4], 1.46 µM.
Taken in the same sequence, the figures for `Cl.Clc1ccc2c(N=C3NCCN3)n[nH]c2c1` were 4, 2.01 µM, 0.386 µM and 0.502 µM.
As to `Cc1cccc2cnn(N=C3NCCN3)c12`, the half-maximal effective concentration (EC50) in test [2] was determined as 0.037 µM. For the same compound, in test [1], the Intrinsic activity worked out at 32%.
Regarding `COc1cccc2[nH]nc(N=C3NCCN3)c12.Cl`, the Ratio in the test filed under Rattus norvegicus was determined as 34. On Nischarin, this compound came in with an IC50 of 25.6 µM. Besides, the Ki in test [3] was 0.196 µM; in test [4], 0.748 µM.
On the same counts, the results for `Brc1cccc2[nH]nc(N=C3NCCN3)c12.Cl` are 1, 7.56 µM, 0.984 µM and 6.42 µM.
Taken in the same sequence, the figures for `Cc1ccc2c(N=C3NCCN3)n[nH]c2c1.Cl` were 94.3, 16.6 µM, 0.508 µM and 0.176 µM.
Take `Cl.c1ccc2c(N=C3NCCN3)n[nH]c2c1`: the EC50 in test [2] is 0.082 µM. In addition, the Ratio in the test filed under Rattus norvegicus is 82. Further, the Intrinsic activity in test [1] was determined as 55%. On Nischarin, this compound registered a half-maximal inhibitory concentration (IC50) of 3.22 µM. The compound also registered a Ki in test [4] of 0.0394 µM.
On to `c1ccc2c(c1)cnn2N=C1NCCN1` [MARSANIDINE], for which the EC50 in test [2] was 0.16 µM. Further, in test [1], the Intrinsic activity was 18%.
For `Clc1cccc2cnn(N=C3NCCN3)c12`, in test [2], the EC50 stood at 0.015 µM. In addition, the Intrinsic activity in test [1] is 48%.
